Measurements from ChEMBL document CHEMBL3808307, “Triazolylthioacetamide: A Valid Scaffold for the Development of New Delhi Metallo-β-Lactmase-1 (NDM-1) Inhibitors” (ACS Med Chem Lett, 2016).
The source made the active and inactive calls. The calls are words filed in the database; no cut-off is given here.

Tests used:
[1] = test system: Aeromonas veronii bv. sobria; assay: Inhibition of Aeromonas veronii bv. sorbia Metallo-beta-lactamase ImiS up to 10 uM preincubated for 60 min followed by addition of imipenem as substrate by spectrometry method
Summary of the method: (§1)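 Purified recombinant MβL preincubated with inhibitor for 60 min, then hydrolysis followed by UV spectrometry. Substrate was cefazolin, or imipenem for ImiS, at 26–160 μM. Inhibitor ranged 15 nM to 10 μM. IC50 was the concentration giving a 50% drop in enzyme activity, calculated from kinetic data.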

[2] = test system: Stenotrophomonas maltophilia; assay: Inhibition of Stenotrphomonas maltophilia metallo-beta-lactamase L1 up to 10 uM preincubated for 60 min followed by addition of cefazolin as substrate by spectrometry method; summary of the method: as §1
[3] = target: T1, Metallo-beta-lactamase type 2 (Klebsiella pneumoniae, UniProt C7C422); assay: Inhibition of Klebsiella pneumoniae metallo-beta-lactamase NDM-1 expressed in Escherichia coli BL21(DE3) cells preincubated for 60 min followed by addition of cefazolin as substrate by spectrometry method; summary of the method: as §1
T1 sequence (C7C422 whole entry): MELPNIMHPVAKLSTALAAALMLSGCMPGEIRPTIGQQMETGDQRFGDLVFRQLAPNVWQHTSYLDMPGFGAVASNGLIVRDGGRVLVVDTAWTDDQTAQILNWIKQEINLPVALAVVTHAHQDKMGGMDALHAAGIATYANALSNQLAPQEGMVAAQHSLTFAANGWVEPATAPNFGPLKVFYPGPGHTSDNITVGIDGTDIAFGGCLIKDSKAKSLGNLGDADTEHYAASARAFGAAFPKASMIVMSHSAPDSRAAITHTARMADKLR

[4] = target: Metallo-beta-lactamase type 2 (Bacteroides fragilis) (UniProt P25910); assay: Inhibition of Bacteroides fragilis CcrA metallo-beta-lactamase up to 10 uM preincubated for 60 min followed by addition of cefazolin as substrate by spectrometry method; summary of the method: as §1
Chain of Metallo-beta-lactamase type 2 (Bacteroides fragilis) (P25910 whole entry): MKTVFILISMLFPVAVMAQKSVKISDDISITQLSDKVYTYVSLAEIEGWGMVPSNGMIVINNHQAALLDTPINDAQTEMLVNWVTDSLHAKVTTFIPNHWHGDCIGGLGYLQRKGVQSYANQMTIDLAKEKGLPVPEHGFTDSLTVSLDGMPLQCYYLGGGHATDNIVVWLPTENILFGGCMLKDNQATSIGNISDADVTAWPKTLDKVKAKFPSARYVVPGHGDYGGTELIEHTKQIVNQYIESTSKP

[5] = target: T1, Metallo-beta-lactamase type 2; assay: Mixed type inhibition of Klebsiella pneumoniae metallo-beta-lactamase NDM-1 expressed in Escherichia coli BL21(DE3) cells assessed as hydrolysis of cefazolin preincubated for 60 min followed by addition of cefazolin by Lineweaver-Burk plot analysis
Summary of the method: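 Purified recombinant NDM-1 preincubated with inhibitor for 60 min. Cefazolin hydrolysis was then followed by UV spectrometry, with substrate varied 26–160 μM and inhibitor at 0, 0.25, 0.5 and 1.0 μM. Mode was taken from Lineweaver–Burk plots. Ki came from replots of slope and intercept […].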

| inhibition [1] | inhibition [2] | IC50 [3] [nM] | inhibition [4] | Ki [5] [nM] | Structure (SMILES) |
| --- | --- | --- | --- | --- | --- |
| inactive | inactive | 1500 | inactive | – | CCc1ccccc1NC(=O)CSc1nnc(-c2ccc(O)cc2)[nH]1 |
| inactive | inactive | 160 | inactive | – | O=C(CSc1nnc(-c2ccccc2O)[nH]1)Nc1cccc(Cl)c1 |
| inactive | inactive | 160 | inactive | – | CCCCc1ccc(NC(=O)CSc2nnc(-c3ccccc3O)[nH]2)cc1 |
| inactive | inactive | 980 | inactive | – | Cc1ccccc1NC(=O)CSc1nnc(-c2ccc(O)cc2)[nH]1 |
| inactive | inactive | 1200 | inactive | – | O=C(CSc1nnc(-c2ccc(O)cc2)[nH]1)Nc1ccccc1 |
| inactive | inactive | 160 | inactive | 490 | CCCCc1ccc(NC(=O)CSc2nnc(-c3ccccc3N)[nH]2)cc1 |
| inactive | inactive | 450 | inactive | – | CCc1ccccc1NC(=O)CSc1nnc(-c2ccccc2N)[nH]1 |
| inactive | inactive | 330 | inactive | – | Nc1ccccc1-c1nnc(SCC(=O)Nc2ccccc2)[nH]1 |
| inactive | inactive | 980 | inactive | – | O=C(CSc1nnc(-c2ccccc2O)[nH]1)Nc1ccccc1Cl |
| inactive | inactive | 190 | inactive | – | Cc1ccccc1NC(=O)CSc1nnc(-c2ccccc2)[nH]1 |
| inactive | inactive | 150 | inactive | – | CCCCc1ccc(NC(=O)CSc2nnc(-c3ccccc3)[nH]2)cc1 |
| inactive | inactive | 520 | inactive | – | O=C(CSc1nnc(-c2ccc(O)cc2)[nH]1)Nc1ccccc1Cl |
| inactive | inactive | 990 | inactive | – | CCc1ccccc1NC(=O)CSc1nnc(-c2ccccc2)[nH]1 |
| inactive | inactive | 160 | inactive | – | Cc1ccccc1NC(=O)CSc1nnc(-c2ccccc2O)[nH]1 |
| inactive | inactive | 370 | inactive | 630 | O=C(CSc1nnc(-c2ccc(O)cc2)[nH]1)Nc1cccc(Cl)c1 |
| inactive | inactive | 230 | inactive | – | Nc1ccccc1-c1nnc(SCC(=O)Nc2cccc(Cl)c2)[nH]1 |
| inactive | inactive | 420 | inactive | – | O=C(CSc1nnc(-c2ccccc2O)[nH]1)Nc1ccccc1 |
| inactive | inactive | 610 | inactive | – | Nc1ccccc1-c1nnc(SCC(=O)Nc2ccccc2Cl)[nH]1 |
| inactive | inactive | 170 | inactive | – | O=C(CSc1nnc(-c2ccccc2)[nH]1)Nc1ccccc1 |
| inactive | inactive | 350 | inactive | – | O=C(CSc1nnc(-c2ccccc2)[nH]1)Nc1ccccc1Cl |
| inactive | inactive | 480 | inactive | – | CCCCc1ccc(NC(=O)CSc2nnc(-c3ccc(O)cc3)[nH]2)cc1 |
| inactive | inactive | 690 | inactive | – | O=C(CSc1nnc(-c2ccccc2)[nH]1)Nc1cccc(Cl)c1 |
| inactive | inactive | 930 | inactive | – | CCc1ccccc1NC(=O)CSc1nnc(-c2ccccc2O)[nH]1 |
| inactive | inactive | 1900 | inactive | – | Cc1ccccc1NC(=O)CSc1nnc(-c2ccccc2N)[nH]1 |
